# Screening data from PubChem.
# In the library only some 1.3% were active in any assay of this set; here they are far more common.
# CHT inh: human CHT choline transport inhibition. CHT-expressing cells, membrane potential dye, choline response; stronger effect = lower value. B-score at 10 µM. hit rate 0.86% among 310,000. AID 488975;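 active = B-score over 3 SD under the library average, and starting fluorescence ratio not unusually high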;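 note: choline stimulus applied at its EC90 after an EC20 pre-addition; B-score computed on integrated fluorescence ratio after choline addition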
# procasp7 counter: counter-screen: procaspase-7 (human) activation. P55210. recombinant procaspase-7, Ac-DEVD-pNA absorbance 405 nm; D23A/D198A/D206A triple mutant, cannot self-cleave; scale: DMSO 0, 5 µM enzyme 100. activation, % at 8.5 µM. hit rate 0.093% among 330,000;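 active = percent activation above the screen-wide mean plus 3 SD, cut at about 25% in these data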
# Target sequence (P55210 whole entry D23A/D198A/D206A): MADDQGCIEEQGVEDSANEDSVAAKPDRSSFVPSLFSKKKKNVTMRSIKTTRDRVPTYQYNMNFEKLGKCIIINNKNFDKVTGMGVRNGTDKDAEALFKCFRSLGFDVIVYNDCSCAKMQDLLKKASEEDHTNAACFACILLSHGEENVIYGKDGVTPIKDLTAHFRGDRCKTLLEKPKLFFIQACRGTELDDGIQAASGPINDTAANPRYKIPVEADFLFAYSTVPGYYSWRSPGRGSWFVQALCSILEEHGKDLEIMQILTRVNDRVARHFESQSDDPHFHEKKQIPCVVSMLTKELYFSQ
#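 Replicates: singlicate. Assay system: Procaspase-7 triple mutant (PC-7 D3A). Signal: 405 nm absorbance of p-nitroaniline. Times: 1 h preincubation, 2 h reaction. Buffer or medium: Zinc-free HEPES pH 7.4 with 300 mM NaCl, 0.01% Triton X-100. Also added: DEVD-pNA substrate. Benchmarks: DMSO wells as 0%, DMSO with 5 µM added PC-7 as 100%.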
# procasp3 activ: activators of human procaspase-3; hit rate 0.11% among 330,000; P42574; recombinant procaspase-3 D3A, Ac-DEVD-pNA absorbance 405 nm; activation, % at 8.5 µM;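 active = activation above the mean of all tested compounds plus 3 SD, cut at about 21% in these data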
# Target sequence (P42574 whole entry D9A/D28A/D175A): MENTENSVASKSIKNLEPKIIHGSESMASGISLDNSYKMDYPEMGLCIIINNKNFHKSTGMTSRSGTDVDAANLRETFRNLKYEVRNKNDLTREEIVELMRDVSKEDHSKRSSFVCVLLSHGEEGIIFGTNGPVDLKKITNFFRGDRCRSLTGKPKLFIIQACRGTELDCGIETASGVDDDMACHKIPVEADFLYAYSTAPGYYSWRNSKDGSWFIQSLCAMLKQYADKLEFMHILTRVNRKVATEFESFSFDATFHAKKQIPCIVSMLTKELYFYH
#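 Assay system – Procaspase-3 D3A mutant, all three cleavage aspartates alanine · Controls – DMSO-only low control, 5 µM PC-3 D3A high control · Schedule – 1 h compound preincubation, 2 h substrate hydrolysis at 25 °C · Signal – 405 nm absorbance of p-nitroaniline, reads at 0 and 120 min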
# CHT PAM: allosteric activators of human choline transporter CHT | Q9GZV3 | hit rate 0.49% among 310,000 | AID 488977 | B-score at 10 µM | CHT-expressing cells, membrane potential dye, choline EC20; stronger effect = higher value; LV-AA mutant CHT in HEK293 cells;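 active = initial fluorescence not abnormally high and integrated response B-score, plate-corrected, over 3 SD above library mean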
# CHT block conf: confirmation of human choline transporter CHT inhibitors | shares compounds with CHT inh | CHT-expressing cells, choline membrane potential dye; LV-to-AA substituted CHT, HEK293 cells | CHT activity remaining % of control (stronger effect = lower value), % at 10 µM | hit rate 70% among 2,400 | AID 493221;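 active = choline transporter activity left, mean of duplicates at 10 µM, below buffer-only control mean minus 3 SD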;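 note: depolarization triggered by choline at its EC90 following an EC20 pre-addition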
# HEK293 CHT ctr: activity in parental HEK293 cells lacking CHT | shares compounds with CHT inh | membrane potential dye, choline response; active = decrease or increase beyond buffer ±3SD | membrane potential ratio readout (active if shifted either direction beyond buffer ±3SD; no single direction) at 10 µM | hit rate 4% among 2,400;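 note: parental cells lack the transporter so any hit is non-specific; ratio is peak minus trough fluorescence over baseline after EC90 choline challenge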
# Numbers stand for hits; - = inactive; . = not tested or not shown.
SMILES,CHT inh,procasp7 counter,procasp3 activ,CHT PAM,CHT block conf,HEK293 CHT ctr
COc1ccc(CCNC(=O)C(C)OC(=O)c2nsc(Cl)c2Cl)cc1OC (stereo unspecified),-,-,-,-,.,.
CCCOC(=S)Nc1ccccc1,-,-,-,-,.,.
S=c1[nH]nc(-c2ccco2)n1/N=C/c1cccc(Cl)c1,-,-,-,-,.,.
Cn1c(SCc2nc3ccccc3s2)nnc1-c1cccs1,-5.1,-,-,-,56.2%,-
O=C(CSc1nc(C(F)(F)F)cc(=O)[nH]1)Nc1cccc2ccccc12,-5.37,-,-,-,40.4%,-
CN(c1ccccc1)S(=O)(=O)c1ccc(C(=O)NCc2ccccc2F)cc1,.,-,-,.,.,.
N#Cc1ccc(CSc2ccccn2)c(Cl)c1,-,-,-,-,.,.
COC(=O)Cn1c(CN2CCOCC2)nc2c1c(=O)n(C)c(=O)n2C,-,-,-,-,.,.
Cc1c(NC(=O)c2cc(Br)ccc2Cl)cccc1-n1cnnn1,.,-,-,.,.,.
COc1ccc(Br)c(C(=O)NC2CCCC2)c1,-,-,-,-,.,.
COc1ccc(C(=O)NCC(=O)Nc2ccc(-c3ccccc3)cc2)cc1,-,-,-,-,.,.
CCc1ccc(-n2c(C)cc(/C=N/NC(=O)OC)c2C)cc1,-8.63,-,-,-,61.7%,-
C[N+](C)(C)CC=O,-6,-,-,-,22%,-
Cc1ccc(-n2c(N)cc(=O)nc2SCC(=O)NC2CCCCC2)cc1C,-,-,-,-,.,.
Cc1ccc(-n2nc3c(c2NC(=O)CC(C)C)CS(=O)(=O)C3)cc1,-,-,-,-,.,.
COc1ccc(C2CC(c3cccs3)=NN2S(=O)(=O)c2ccc(C)cc2)cc1 (stereo unspecified),-,-,-,-,.,.
CCOC(=O)c1ccc(NS(=O)(=O)c2ccc3c(c2)NC(=O)CCS3)cc1,-5.1,-,-,-,64%,-
COc1ccc2c(c1)CC(C)C/C2=N\NC(=O)c1ccco1 (stereo unspecified),-9.5,-,-,-,58%,-
Oc1ccc(/C=N/n2c(-c3ccccc3)n[nH]c2=S)cc1Br,-5.98,.,.,-,54.5%,-
Cn1nc(C(F)(F)F)c(-c2ccccc2)c1NC(=O)c1cccnc1,-5.3,-,-,-,32%,-
Cc1cc(NCCCn2ccnc2)n2ncc(-c3ccc(Cl)cc3)c2n1,-5.41,-,-,-,61.3%,-
CCCCn1c(Nc2ccc(OC)cc2)nc2ccccc21,-,-,-,-,.,.
O=S1(=O)CCN2C=Nc3sc4c(c3C2=N1)CCCC4,-,-,-,-,.,.
CCc1ccccc1NC(=O)C1CC(c2ccc(OC)cc2)=NO1 (stereo unspecified),-6.35,-,-,-,48.3%,-
Cc1ccc2ncc(S(=O)(=O)c3ccccc3)c(N3CCCCC3C)c2c1 (stereo unspecified),-6.2,-,-,-,-,-
SMILES,CHT inh,procasp7 counter,procasp3 activ,CHT PAM,CHT block conf,HEK293 CHT ctr
CC1CN(C(=O)CSc2nnc(-c3cccs3)n2N)CC(C)O1 (stereo unspecified),.,-,-,.,.,.
CCCCCn1c(=O)[nH]c2cc(C(=O)NCCCN3CCCCC3CC)ccc2c1=O (stereo unspecified),-6,-,-,-,41%,-
CC(NS(=O)(=O)OCC(Cl)(Cl)Cl)c1ccc(Br)cc1 (stereo unspecified),-5.2,-,-,-,67%,-
CCOC(=O)N1CCN(C(=O)C(c2ccccc2)c2ccccc2)CC1,-6.5,-,-,-,-,-11
COc1ccc(CNC(=O)COC(=O)CC2CCCC2)cc1,-5.38,-,-,-,-,-
COc1cccc(NC(=O)n2ncc3c(C)cccc32)c1,-,-,-,-,.,.
CC(=O)C1=C(O)C=C(c2ccco2)CC1c1ccco1 (stereo unspecified),-5.05,-,-,-,-,-
Oc1c(Cl)cc(Cl)cc1C=Nc1ccc(Br)cc1,-6.5,-,-,-,51%,-
COc1cc(/C=C2/C(=O)ON=C2c2ccccc2)ccc1O,-6.7,-,-,-,37%,-
CCOC(=O)Cc1csc(NS(=O)(=O)c2ccc3c4c(cccc24)C(=O)N3CC)n1,-5,-,-,-,46%,-
CC(=O)N/C(=C\c1ccccc1)C(=O)OCC(=O)Nc1ccc(C)c(S(=O)(=O)N(C)C)c1,.,-,-,.,.,.
Cc1ccc(C)c(NC(=O)c2cccc(Oc3ccc([N+](=O)[O-])cc3Cl)c2)c1,-7.2,-,-,-,49%,-
Cc1ccsc1C(=O)NC1CCCN(Cc2ccc(Cl)cc2)C1 (stereo unspecified),-,.,.,-,.,.
CCN(CCN(C)C)C(=O)c1ccc2c(c1NCCO)C(=O)c1ccccc1C2=O,-,-,-,-,.,.
CCN(CC)CC(C)CNC(=O)C1(O)c2ccccc2NC(=O)N1c1ccc(Cl)c(Cl)c1 (stereo unspecified),-,-,-,-,.,.
CCOCCn1c(CN2CCN(c3ccc(F)cc3)CC2)nc2c1c(=O)n(C)c(=O)n2C,-17,-,-,-,10%,-
CCOc1ccc(S(=O)(=O)NCC(=O)OCc2nnc(-c3ccccc3)o2)cc1,.,-,-,.,.,.
CCOC(=O)C1=NN(c2ccc(OC)cc2)C2C(=O)N(c3ccccc3OC)C(=O)C12 (stereo unspecified),-,-,-,-,.,.
CN(C(=O)Cn1cc(C(F)(F)F)cc(Cl)c1=O)C1CCS(=O)(=O)C1 (stereo unspecified),-,-,-,-,.,.
CC(=O)N1CCN(c2cc(N3CCCC3)c(F)cc2[N+](=O)[O-])CC1,-,-,-,-,.,.
Cn1c(=O)n(CCOc2ccc(Cl)cc2Cl)c2ccccc21,-,-,-,-,.,.
Cc1cccc(S(=O)(=O)Nc2nc3ccccc3nc2Nc2cccc(C(=O)O)c2)c1,-,-,-,-,.,.
COc1ccc(-c2oc3ccc(-c4cc(OC)c(OC)c(OC)c4)cc3c2-c2ccc(OC)nc2)cc1,-,-,-,-,.,.
Cc1ccccc1Nc1c(-c2ccncc2)nc2ccc(Br)cn12,-6.92,-,-,-,50.8%,-
COC(=O)C1CN(S(=O)(=O)c2cc(OC)ccc2OC)CCS1 (stereo unspecified),-,-,-,-,.,.
COc1ccc(-c2c(C(F)(F)F)nn(C)c2NC(=O)c2ccco2)cc1,-,-,-,-,.,.
COc1ccc(NC(=O)COC(=O)CNC(=O)C2CCCCC2)cc1OC,.,-,-,.,.,.
Cc1cccc(NS(=O)(=O)c2cc(C(=O)N3CCc4ccccc4C3)ccc2Cl)c1C,-,-,-,-,.,.
Cc1ccc(-c2nnc(N3CCN(C(=O)Cn4c(=O)n(C)c5ccccc54)CC3)c3ccccc23)cc1,-,-,-,-,.,.
